From publication PMC6745243 (Bioorganic & medicinal chemistry letters, 2019)
Values joined by “and” are separate entries in the source; they are usually repeats but may differ in a detail not shown here. Equal entries are not always repeated. Where two headings read alike, the source gives them in different places.

Assays:
IP6K2 = biological target: T1, IP6K2 (Homo sapiens, UniProt Q9UHH9); experiment: ADP-Glo Max assay, purified IP6K2; format: biochemical; details: IP6K2 over IP6K1
T1 sequence (Q9UHH9 1-426): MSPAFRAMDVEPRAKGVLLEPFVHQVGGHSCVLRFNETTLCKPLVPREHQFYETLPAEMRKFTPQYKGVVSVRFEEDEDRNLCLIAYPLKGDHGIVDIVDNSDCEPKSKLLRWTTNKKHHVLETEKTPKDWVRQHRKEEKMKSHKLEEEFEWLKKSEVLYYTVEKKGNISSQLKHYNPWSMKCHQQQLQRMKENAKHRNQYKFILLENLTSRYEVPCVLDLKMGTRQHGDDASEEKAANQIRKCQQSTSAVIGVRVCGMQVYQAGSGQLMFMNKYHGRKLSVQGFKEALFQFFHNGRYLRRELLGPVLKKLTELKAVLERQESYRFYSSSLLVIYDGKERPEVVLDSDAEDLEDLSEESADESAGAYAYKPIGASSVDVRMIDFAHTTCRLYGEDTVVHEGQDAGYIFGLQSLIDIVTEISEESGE

[1] = test system: 58 kinases (diversity panel); experiment: Off-target kinase diversity panel at Eurofins; format: biochemical; details: 10μM, 58 kinases tested
Method in brief: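 Kinase panel included metabolically important enzymes, among them GSK3β, AKT, mTOR and PI3K.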

IP6K3 = biological target: T2, IP6K3 (Homo sapiens, UniProt Q96PC2); experiment: ADP-Glo Max assay, purified IP6K3; format: biochemical; details: IP6K3 over IP6K1
T2 sequence (Q96PC2 1-410): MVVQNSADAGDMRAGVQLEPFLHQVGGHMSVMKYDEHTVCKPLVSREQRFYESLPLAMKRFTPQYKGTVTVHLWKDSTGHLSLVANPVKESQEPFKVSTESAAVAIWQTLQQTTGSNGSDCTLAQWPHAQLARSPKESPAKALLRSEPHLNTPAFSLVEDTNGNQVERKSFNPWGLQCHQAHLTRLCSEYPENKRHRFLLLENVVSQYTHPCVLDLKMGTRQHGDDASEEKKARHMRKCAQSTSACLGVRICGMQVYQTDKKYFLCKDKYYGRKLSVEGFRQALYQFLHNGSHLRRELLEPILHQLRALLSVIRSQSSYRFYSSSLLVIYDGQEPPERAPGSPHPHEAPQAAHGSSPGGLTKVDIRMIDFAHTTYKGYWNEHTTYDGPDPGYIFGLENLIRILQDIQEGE

[2] = Mouse; ref Ghoshal, et al. Mol Metab. 2016; cited from earlier work
[3] = Human; ref Ghoshal, et al. Mol Metab. 2016; cited from earlier work
Aqueous solubility = format: physicochemical
IP6K family = details: cited from earlier work

Row | SMILES | Selectivity (Ki/Ki IP6K1) (IP6K2) | Number of kinases not significantly inhibited (inactive) [1] [kinases] | Number of kinases potently inhibited ([1]; 3 of RAF/MAPK pathway and casein kinase γ) [kinases] | Selectivity (Ki/Ki IP6K1) (IP6K3) [fold] | Microsome stability (t1/2) [2] | Microsome stability (t1/2) [3] | Solubility (Aqueous solubility; 2% DMSO) | Solubility (Aqueous solubility; aqueous buffers) | IP6K selectivity (IP6K family; between IP6K isoforms, ref Padmanabhan, et al. J Biol Chem 2009) | Potency against the IP6K family (IP6K family)
1 | COc1ccc2c(CCNc3nc(NCc4ccc(=O)[nH]c4)c4nc[nH]c4n3)c[nH]c2c1 [Compound 24] | ~ 25 fold and 25 fold | 54 | 4 | ~50 |  |  |  |  |  | 
2 | O=[N+]([O-])c1ccc(CNc2nc(NCc3cccc(C(F)(F)F)c3)nc3[nH]cnc23)cc1 [Compound 1, N2-(m-trifluorobenzyl)-N6-(p-nitrobenzyl) purine] |  |  |  |  | Mouse 9 min ^** | Human 32 min ^** | Mostly insoluble in 2% DMSO | sparingly soluble | Not selective ^* | low micromolar potency
